One may read the inhibition as how much of the control response was suppressed.

Experiment [1] deals with T1, Androgen receptor (Homo sapiens) (UniProt P10275).
T1 sequence (whole entry): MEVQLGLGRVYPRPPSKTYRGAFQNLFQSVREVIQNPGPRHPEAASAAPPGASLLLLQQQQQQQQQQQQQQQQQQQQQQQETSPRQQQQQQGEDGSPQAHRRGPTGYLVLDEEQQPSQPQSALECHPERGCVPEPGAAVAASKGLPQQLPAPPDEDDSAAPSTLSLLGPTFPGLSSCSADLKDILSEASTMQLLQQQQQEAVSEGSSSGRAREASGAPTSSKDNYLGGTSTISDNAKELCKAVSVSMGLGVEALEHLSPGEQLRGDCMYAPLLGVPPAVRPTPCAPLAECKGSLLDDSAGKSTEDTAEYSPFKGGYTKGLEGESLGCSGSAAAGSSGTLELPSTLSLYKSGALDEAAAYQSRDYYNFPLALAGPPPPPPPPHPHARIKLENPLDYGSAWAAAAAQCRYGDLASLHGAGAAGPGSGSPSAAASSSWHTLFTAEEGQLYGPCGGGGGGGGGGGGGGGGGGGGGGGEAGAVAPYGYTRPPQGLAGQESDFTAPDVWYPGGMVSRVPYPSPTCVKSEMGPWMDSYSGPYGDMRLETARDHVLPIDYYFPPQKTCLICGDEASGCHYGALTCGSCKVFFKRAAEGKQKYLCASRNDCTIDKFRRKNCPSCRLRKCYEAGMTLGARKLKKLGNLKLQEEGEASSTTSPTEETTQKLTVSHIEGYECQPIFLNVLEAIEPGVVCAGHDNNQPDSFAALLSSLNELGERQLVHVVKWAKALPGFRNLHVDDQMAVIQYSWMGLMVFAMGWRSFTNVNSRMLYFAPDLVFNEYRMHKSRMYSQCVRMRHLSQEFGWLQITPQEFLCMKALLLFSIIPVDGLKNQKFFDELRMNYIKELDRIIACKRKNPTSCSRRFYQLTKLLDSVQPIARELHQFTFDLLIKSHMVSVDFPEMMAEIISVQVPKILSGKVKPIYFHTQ
Put plainly: Antagonist activity at androgen receptor in human LNCAP cells transfected with p6.1-luciferase assessed as inhibition of R1881-induced transcriptional activity at 7 uM pretreated 1 hr prior to R1881 addition measured after 48 hrs by luciferase reporter gene assay. It is filed as functional, cell-based. The method in brief: (§1)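 LNCaP cells were transfected using lipofectin in serum-free, phenol red-free medium with PSA (6.1 kb) luciferase (0.5 μg/well) plus empty vector (1 μg/well) for 24 h. Cells were then given a 1 h compound pretreatment before R1881 was added. After 48 h, luciferase was read and normalized to Bradford protein, expressed as % of the R1881 + DMSO vehicle maximum. Data are mean ± SD of three experiments, each in triplicate.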
(In general: Reporter assays use an easily measured gene product as a stand-in for the process of interest.)

The subject of another experiment is LNCaP. Kind of experiment: Antiproliferative activity against R1881-stimulated human LNCAP cells expressing androgen receptor at 14 uM treated 1 hr before R1881 addition measured after 72 hrs by BrdU incorporation assay. Format: functional, cell-based. The method in brief: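 LNCaP cells were seeded for 24 h in phenol red-free RPMI 1640 with 0.5% FBS and penicillin/streptomycin, then pretreated for 1 h before 0.1 nM R1881. After 72 h, BrdU was added for 2 h, then cells were fixed and incubated with anti-BrdU-POD for 1.5 h; absorbance was read at 570 nm. Data are mean ± SD of three experiments, 6 technical replicates each, analyzed by Student's t test versus R1881.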
In general terms: Incorporation of labelled thymidine or its analogues reports DNA synthesis.

A further experiment relates to PC-3. Put plainly: Antiproliferative activity against androgen receptor deficient human PC3 cells at 14 uM after 24 hrs by BrdU incorporation assay. It is filed as functional, cell-based. The method in brief:
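PC3 cells were seeded for 24 h in phenol red DMEM with 5% FBS and penicillin/streptomycin, then pretreated for 1 h and cultured 24 h. BrdU was added for 2 h, then cells were fixed and incubated with anti-BrdU-POD for 1.5 h; absorbance was read at 570 nm. Data are mean ± SD of three experiments, 6 technical replicates each, analyzed by Student's t test.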

Experiment [2] has as its target T1, Androgen receptor (Homo sapiens). Put plainly: Antagonist activity at androgen receptor in human LNCAP cells transfected with p6.1-luciferase assessed as inhibition of R1881-induced transcriptional activity at 3.5 uM pretreated 1 hr prior to R1881 addition measured after 48 hrs by luciferase reporter gene assay. It is filed as functional, cell-based. The method in brief: as §1

For experiment [3] the target is unchanged. Kind of experiment: Binding affinity to AF1 region of N-terminus domain androgen receptor at 20 uM after 50 mins by coomassine blue staining based SDS-PAGE analysis. The method in brief: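 Recombinant AR AF1 (purified by Ni2+-agarose, then size exclusion) at 10 μM was incubated on ice for 50 min with 20 μM alkyne probe in DMSO, or DMSO alone. The reaction was then diluted in half and click-labeled with 10 μM fluorescein azide, 0.1 mM ascorbate and 0.1 mM Cu(II)-TBTA for 30–40 min at RT. Labeling of the AF1 band was read as fluorescence on SDS-PAGE.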

Active and inactive are the calls of the source. The rule behind the calls is not given here.

As for `CCCCCCCCCCCCC(=O)/C=C/CCCOC[C@H]1CO1`, the inhibition entry in experiment [1] is “Active”.

In the case of `CCCCCCCCCCCCC(=O)/C=C/CCCOC[C@@H](O)CO`, in experiment [1], the inhibition came to 50%. Moreover, in the experiment with LNCaP, the outcome was Active. Also, in the experiment on PC-3, the outcome was inactive.

Consider `CC(=O)/C=C/CCCOC[C@H](O)CO`, for which the inhibition result in experiment [1] is “inactive”.

In the case of `CCCCCCCCCCC/C=C/C(=O)CCCCOC[C@H](O)CO`, in experiment [1], the inhibition result was “Active”.

`CCCCCCCCCCCCC(=O)/C=C/CCCOC[C@@H](O)CCl`: in experiment [1], the inhibition entry was “Active”.

On to `CCCCCCCCCCCCC(=O)CCCCCOC[C@H](O)CO`, for which the inhibition result in experiment [1] is “Active”.

With `CCCCCCCCCCC/C=C/C(=O)CCCCOC[C@@H](O)CO`, the inhibition result in experiment [1] is “inactive”.

As for `CCCCCCCCCCCCC(=O)/C=C/CCCCC[C@H](O)CO`, the inhibition result in experiment [1] was “Active”.

`CCCCCCCCCCCCC(=O)/C=C/CCCOC[C@@H]1COC(C)(C)O1`: in experiment [1], the inhibition result was “Active”.

For the compound `CCCCCCCCCCCCCCCCCC(=O)/C=C/CCCOC[C@H](O)CO`, the inhibition result in experiment [2] was “Active”.

With `C#CCOC[C@@H](O)COCCC/C=C/C(=O)CCCCCCCCCCCC`, the inhibition entry in experiment [1] is “Active”. The outcome in experiment [3] was Active.

Turning to `CCCCCCCCCCCCC(=O)/C=C/CCCOC[C@@H](O)COCCOCCOCCO`, the inhibition result in experiment [1] is “Active”.

For the compound `CCCCCCCCCCCCC(=O)/C=C/CCCOC[C@H](O)CO`, the inhibition entry in experiment [1] is “Active”. Moreover, in the experiment on LNCaP, the result was Active. The result in the experiment with PC-3 was inactive.

(Values after ChEMBL document CHEMBL1944609, “Niphatenones, glycerol ethers from the sponge Niphates digitalis block androgen receptor transcriptional activity in prostate cancer cells: structure elucidation, synthesis, and biological activity” (J Med Chem, 2012).)
